Assay results published in ChEMBL document CHEMBL1149634, “1-Acylthiosemicarbazides, 1,2,4-triazole-5(4H)-thiones, 1,3,4-thiadiazoles and hydrazones containing 5-methyl-2-benzoxazolinones: synthesis, analgesic-anti-inflammatory and antimicrobial activities” (2007).
≈ marks a conversion by molar mass, not a printed value.

Tests used:
Mus musculus [1] = species on record: Mus musculus; experiment: animal or person; conditions: ip, read-out: Inhibition
Mus musculus [2] = experiment: Antiinflammatory activity against carrageenan-induced hind paw oedema in mouse assessed as swelling thickness at 100 mg/kg, po after 180 mins; format: functional
Summary of the method: (§1)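 Fasted mice (n = 5–6) were dosed orally with the sample in 0.5% CMC/water. One hour later, carrageenan (0.5 mg/25 µl in 154 mM saline) was injected subplantar into the right hind paw. The right-minus-left footpad thickness difference was measured with dial gauge callipers every 90 min over 6 h. Inhibition % is calculated versus vehicle control; mean ± SEM, Student's t test.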

Mus musculus [3] = experiment: Analgesic activity in mouse assessed as inhibition of hind paw lick at 100 mg/kg, ip by hot plate test; format: functional; conditions: route intraperitoneal
Mus musculus [4] = experiment: Analgesic activity in mouse assessed as inhibition of acetic acid induced-abdominal writhing at 100 mg/kg, ip by Koster test; format: functional; conditions: Abdomen, route intraperitoneal
Mus musculus [5] = experiment: Antiinflammatory activity against carrageenan-induced hind paw oedema in mouse assessed as inhibition of swelling thickness at 100 mg/kg, po after 90 mins; format: functional; conditions: 1.5 h
Summary of the method: as §1

Mus musculus [6] = experiment: Antiinflammatory activity against carrageenan-induced hind paw oedema in mouse assessed as swelling thickness at 50 mg/kg, po after 90 mins; format: functional
Summary of the method: as §1

Mus musculus [7] = experiment: Antiinflammatory activity against carrageenan-induced hind paw oedema in mouse assessed as inhibition of swelling thickness at 200 mg/kg, po after 90 mins; format: functional; conditions: 1.5 h
Summary of the method: as §1

Mus musculus [8] = experiment: Antiinflammatory activity against carrageenan-induced hind paw oedema in mouse assessed as swelling thickness at 50 mg/kg, po after 180 mins; format: functional
Summary of the method: as §1

Mus musculus [9] = experiment: Antiinflammatory activity against carrageenan-induced hind paw oedema in mouse assessed as inhibition of swelling thickness at 200 mg/kg, po after 180 mins; format: functional; conditions: 3 h
Summary of the method: as §1

Mus musculus [10] = experiment: Antiinflammatory activity against carrageenan-induced hind paw oedema in mouse assessed as swelling thickness at 50 mg/kg, po after 270 mins; format: functional
Summary of the method: as §1

Mus musculus [11] = experiment: Antiinflammatory activity against carrageenan-induced hind paw oedema in mouse assessed as inhibition of swelling thickness at 200 mg/kg, po after 270 mins; format: functional; conditions: 4.5 h
Summary of the method: as §1

Mus musculus [12] = experiment: Antiinflammatory activity against carrageenan-induced hind paw oedema in mouse assessed as swelling thickness at 50 mg/kg, po after 360 mins; format: functional
Summary of the method: as §1

Mus musculus [13] = experiment: Antiinflammatory activity against carrageenan-induced hind paw oedema in mouse assessed as inhibition of swelling thickness at 200 mg/kg, po after 360 mins; format: functional; conditions: 6 h
Summary of the method: as §1

Mus musculus [14] = experiment: Toxicity in mouse assessed as ulceration effect at 200 mg/kg; format: functional, organism-based; set-up: dose 200 mg/kg
Summary of the method: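 Mice given 200 mg/kg orally in the carrageenan oedema study were killed under deep ether anaesthesia 6 h after treatment. Stomachs were opened along the greater curvature and examined under a dissecting microscope for lesions or bleeding. Result is expressed as the ratio of ulcerated animals per group.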

Staphylococcus aureus = experiment: Antibacterial activity against Staphylococcus aureus ATCC 29213 after 24 hrs by broth microdilution test; format: functional; conditions: ATCC 29213, 24 h
Summary of the method: (§2)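 NCCLS broth microdilution in Mueller-Hinton broth with an inoculum of 5 × 10^5 cfu/mL. Compounds were dissolved in DMSO, diluted in sterile water, and tested as twofold dilutions from 512 to 0.5 µg/mL. Plates were incubated at 35 °C for 24 h. MIC is the lowest concentration preventing visible growth.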

Enterococcus faecalis = experiment: Antibacterial activity against Enterococcus faecalis ATCC 29212 after 24 hrs by broth microdilution test; format: functional; conditions: ATCC 29212, 24 h
Summary of the method: as §2

Escherichia coli = experiment: Antibacterial activity against Escherichia coli ATCC 25922 after 24 hrs by broth microdilution test; format: functional; conditions: ATCC 25922, 24 h
Summary of the method: as §2

Pseudomonas aeruginosa = experiment: Antibacterial activity against Pseudomonas aeruginosa ATCC 27853 after 24 hrs by broth microdilution test; format: functional; conditions: ATCC 27853, 24 h
Summary of the method: as §2

Candida albicans = experiment: Antifungal activity against Candida albicans ATCC 90028 after 48 hrs by broth microdilution test; format: functional; conditions: ATCC 90028, 48 h
Summary of the method: (§3)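 Yeasts tested by NCCLS M27-A broth microdilution in RPMI 1640 (with L-glutamine, without sodium bicarbonate) with an inoculum of 0.5–2.5 × 10^3 cfu/mL. Compounds were prepared from DMSO solution diluted in water as twofold dilutions from 512 to 0.5 µg/mL. Plates were incubated at 35 °C for 48 h. MIC is the lowest concentration giving no visible growth.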

Pichia kudriavzevii = experiment: Antifungal activity against Candida krusei ATCC 6258 after 48 hrs by broth microdilution test; format: functional; conditions: ATCC 6258, 48 h
Summary of the method: as §3

Candida parapsilosis = experiment: Antifungal activity against Candida parapsilosis ATCC 22019 after 48 hrs by broth microdilution test; format: functional; conditions: Lodderomyces parapsilosis, ATCC 22019, 48 h
Summary of the method: as §3

Mus musculus [15] = experiment: Antiinflammatory activity against carrageenan-induced hind paw oedema in mouse assessed as swelling thickness at 100 mg/kg, po after 270 mins; format: functional
Summary of the method: as §1

Mus musculus [16] = experiment: Antiinflammatory activity against carrageenan-induced hind paw oedema in mouse assessed as swelling thickness at 100 mg/kg, po after 360 mins; format: functional
Summary of the method: as §1

Mus musculus [17] = experiment: Antiinflammatory activity against carrageenan-induced hind paw oedema in mouse assessed as inhibition of swelling thickness at 100 mg/kg, po after 180 mins; format: functional; conditions: 3 h
Summary of the method: as §1

Mus musculus [18] = experiment: Antiinflammatory activity against carrageenan-induced hind paw oedema in mouse assessed as inhibition of swelling thickness at 100 mg/kg, po after 270 mins; format: functional; conditions: 4.5 h
Summary of the method: as §1

Mus musculus [19] = experiment: Antiinflammatory activity against carrageenan-induced hind paw oedema in mouse assessed as inhibition of swelling thickness at 50 mg/kg, po after 90 mins; format: functional; conditions: 1.5 h
Summary of the method: as §1

Mus musculus [20] = experiment: Antiinflammatory activity against carrageenan-induced hind paw oedema in mouse assessed as inhibition of swelling thickness at 100 mg/kg, po after 360 mins; format: functional; conditions: 6 h
Summary of the method: as §1

Mus musculus [21] = experiment: Antiinflammatory activity against carrageenan-induced hind paw oedema in mouse assessed as swelling thickness at 200 mg/kg, po after 360 mins; format: functional
Summary of the method: as §1

Mus musculus [22] = experiment: Analgesic activity in mouse assessed as inhibition of acetic acid induced-abdominal writhing at 200 mg/kg, ip by Koster test; format: functional; conditions: Abdomen, route intraperitoneal
Mus musculus [23] = experiment: Antiinflammatory activity against carrageenan-induced hind paw oedema in mouse assessed as inhibition of swelling thickness at 10 mg/kg, po after 180 mins; format: functional; conditions: 3 h
Summary of the method: as §1

Mus musculus [24] = experiment: Antiinflammatory activity against carrageenan-induced hind paw oedema in mouse assessed as inhibition of swelling thickness at 10 mg/kg, po after 270 mins; format: functional; conditions: 4.5 h
Summary of the method: as §1

Mus musculus [25] = experiment: Antiinflammatory activity against carrageenan-induced hind paw oedema in mouse assessed as inhibition of swelling thickness at 10 mg/kg, po after 360 mins; format: functional; conditions: 6 h
Summary of the method: as §1

Mus musculus [26] = species on record: Mus musculus; experiment: animal or person; conditions: po, 1.5 h, read-out: Inhibition
Mus musculus [27] = experiment: Antiinflammatory activity against carrageenan-induced hind paw oedema in mouse assessed as swelling thickness at 200 mg/kg, po after 270 mins; format: functional
Summary of the method: as §1

Row | Compound | inhibition in vivo at 100 mg/kg (Mus musculus [3]) [%] | inhibition in vivo at 100 mg/kg (Mus musculus [4]) [%] | inhibition in vivo at 100 mg/kg (Mus musculus [5]) [%] | inhibition in vivo at 200 mg/kg (Mus musculus [7]) [%] | Activity (Mus musculus [8]) [%] | inhibition in vivo at 200 mg/kg (Mus musculus [9]) [%] | Activity (Mus musculus [10]) [%] | inhibition in vivo at 200 mg/kg (Mus musculus [11]) [%] | Activity (Mus musculus [12]) [%] | Activity (Mus musculus [14]) | MIC (Staphylococcus aureus) [µg/mL] | MIC (Enterococcus faecalis) [µg/mL] | MIC (Escherichia coli) [µg/mL] | MIC (Pseudomonas aeruginosa) [µg/mL] | MIC (Candida albicans) [µg/mL] | MIC (Pichia kudriavzevii) [µg/mL] | MIC (Candida parapsilosis) [µg/mL] | Activity (Mus musculus [15]) [%] | inhibition in vivo at 100 mg/kg (Mus musculus [17]) [%] | inhibition in vivo at 50 mg/kg (Mus musculus [19]) [%] | further results
1 | CN1CC[C@]23c4c5ccc(O)c4O[C@H]2[C@@H](O)C=C[C@H]3[C@H]1C5 [MORPHINE] | – | – | – | – | – | – | – | – | – | – | – | – | – | – | – | – | – | – | – | – | inhibition in vivo at 10 mg/kg (Mus musculus [1]): 50.7%
2 | CCn1c(Cn2c(=O)oc3ccc(C)cc32)n[nH]c1=S | 36.2 | 43.5 | 57.1 | 56.5 | 91.1 | 31.8 | 147.3 | 25.9 | 146.7 | Not toxic | 512 (≈ 1760 µM) | 512 (≈ 1760 µM) | 512 (≈ 1760 µM) | 256 (≈ 882 µM) | 512 (≈ 1760 µM) | 256 (≈ 882 µM) | 256 (≈ 882 µM) | 117.6 | – | – | Activity (Mus musculus [2]): 95.9%; Activity (Mus musculus [6]): 82.9%; inhibition in vivo at 200 mg/kg (Mus musculus [13]): 19.7%; Activity (Mus musculus [16]): 87.1%
3 | CCNc1nnc(Cn2c(=O)oc3ccc(C)cc32)s1 | 25.4 | 68.5 | 84.8 | 85.3 | 90.1 | 71.3 | 102.8 | 45.4 | 94 | – | 512 (≈ 1760 µM) | > 512 | 512 (≈ 1760 µM) | 512 (≈ 1760 µM) | 512 (≈ 1760 µM) | 512 (≈ 1760 µM) | 256 (≈ 882 µM) | – | 33.8 | 7.9 | inhibition in vivo at 100 mg/kg (Mus musculus [18]): 7.1%; inhibition in vivo at 200 mg/kg (Mus musculus [13]): 11.1%
4 | Cc1ccc2oc(=O)n(CC(=O)N/N=C/c3ccc(Br)cc3)c2c1 | 20.3 | 72.6 | 44.4 | – | 94.6 | 46.9 | 95.9 | 11.1 | 83 | Toxic | > 512 | > 512 | > 512 | > 512 | 64 (≈ 165 µM) | 256 (≈ 659 µM) | 128 (≈ 330 µM) | 92 | 43.7 | 1.9 | inhibition in vivo at 100 mg/kg (Mus musculus [20]): 19.1%; Activity (Mus musculus [21]): 84.4%
5 | CC(=O)Oc1ccccc1C(=O)O [ASPIRIN] | – | – | – | – | – | – | – | – | – | – | – | – | – | – | – | – | – | – | – | – | inhibition in vivo at 200 mg/kg (Mus musculus [22]): 65.7%
6 | COc1ccc(/C=N/NC(=O)Cn2c(=O)oc3ccc(C)cc32)cc1 | 27.5 | 65.7 | 82.4 | 87.9 | 82.3 | 65.2 | 108.8 | 38.3 | 87.2 | Toxic | 256 (≈ 754 µM) | 128 (≈ 377 µM) | 512 (≈ 1510 µM) | 256 (≈ 754 µM) | 128 (≈ 377 µM) | 128 (≈ 377 µM) | 512 (≈ 1510 µM) | 95.4 | – | 19.5 | Activity (Mus musculus [2]): 100.8%; inhibition in vivo at 100 mg/kg (Mus musculus [20]): 17.5%; Activity (Mus musculus [21]): 86.2%
7 | COc1ccc2c(c1)c(CC(=O)O)c(C)n2C(=O)c1ccc(Cl)cc1 [INDOMETHACIN] | – | – | – | – | – | – | – | – | – | – | – | – | – | – | – | – | – | – | – | – | inhibition in vivo at 10 mg/kg (Mus musculus [23]): 43%; inhibition in vivo at 10 mg/kg (Mus musculus [24]): 46.3%; inhibition in vivo at 10 mg/kg (Mus musculus [25]): 41.6%; inhibition in vivo at 10 mg/kg (Mus musculus [26]): 42%
8 | Cc1ccc(/C=N/NC(=O)Cn2c(=O)oc3ccc(C)cc32)cc1 | 52.9 | 77.8 | 69.7 | 17.1 | 86.8 | 33.3 | 103.8 | – | 98 | – | 512 (≈ 1580 µM) | 256 (≈ 792 µM) | 128 (≈ 396 µM) | 256 (≈ 792 µM) | 128 (≈ 396 µM) | 128 (≈ 396 µM) | 128 (≈ 396 µM) | 92 | 9.4 | – | Activity (Mus musculus [6]): 73.8%; inhibition in vivo at 100 mg/kg (Mus musculus [20]): 12.6%; Activity (Mus musculus [27]): 89.1%; Activity (Mus musculus [21]): 83.6%
